Assay results reported in ChEMBL document CHEMBL4706647, “Development and optimization of halogenated vinyl sulfones as Nrf2 activators for the treatment of Parkinson's disease” (Eur J Med Chem, 2021).
Active and inactive are the calls of the source. The rule behind the calls is not given here.

How the values were obtained:
[1] = molecular target: T1, Nuclear factor erythroid 2-related factor 2 (Mus musculus) (UniProt Q60795); assay: Activation of Nrf2 in mouse BV-2 cells assessed as increase in Gclm mRNA expression after 6 hrs by RT-qPCR analysis; assay type: cell-based; conditions: filed as activator, dose 0.03-1 µM
T1 sequence (whole entry): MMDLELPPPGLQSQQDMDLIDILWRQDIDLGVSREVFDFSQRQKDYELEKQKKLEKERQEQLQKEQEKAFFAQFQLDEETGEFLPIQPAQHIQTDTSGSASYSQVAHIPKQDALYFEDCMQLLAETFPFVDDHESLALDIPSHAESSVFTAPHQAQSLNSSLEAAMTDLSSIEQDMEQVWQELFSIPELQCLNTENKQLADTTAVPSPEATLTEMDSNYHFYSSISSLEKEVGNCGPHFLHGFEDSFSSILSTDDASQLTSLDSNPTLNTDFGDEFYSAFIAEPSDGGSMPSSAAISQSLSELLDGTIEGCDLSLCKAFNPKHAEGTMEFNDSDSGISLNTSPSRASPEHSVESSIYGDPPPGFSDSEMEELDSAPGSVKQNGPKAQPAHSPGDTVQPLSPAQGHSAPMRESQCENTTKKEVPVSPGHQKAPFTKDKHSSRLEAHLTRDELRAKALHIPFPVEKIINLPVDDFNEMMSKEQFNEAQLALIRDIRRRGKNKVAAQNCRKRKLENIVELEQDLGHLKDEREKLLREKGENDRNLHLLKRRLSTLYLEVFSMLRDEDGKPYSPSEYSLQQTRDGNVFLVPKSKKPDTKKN
How it was run: (§1)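 BV-2 cells exposed to a range of concentrations for 6 h. Ho1, Gclc, Gclm and Sod1 mRNA quantified by RT-qPCR and expressed relative to vehicle-treated control. Mean ± SEM, n = 3; Student's t-test.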

[2] = Cytotoxicity against mouse BV-2 cells assessed cell viability at 10 uM measured after 6 hrs by Ez-cytox reagent based assay relative to control; conditions: read-out: Activity
Mus musculus [3] = assay: Neuroprotective activity in MPTP-induced C57BL/6 mouse model of Parkinson's disease assessed as ability to pull and climb to the top of the hanger at 30 mg/kg, po pretreated for 1 day followed by MPTP challenge and subsequent compound dosing for 2 days measured 6 days post MPTP challenge by coat-hanger test; assay type: functional, organism-based; conditions: time 7.0 day
How it was run: (§2)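 Male C57BL/6 mice, 10 weeks old, 23–26 g, n = 10 per group. Dosed 30 mg/kg p.o. for 3 consecutive days in 10% N-methyl-2-pyrrolidone/20% Tween-80 in water. On day 2, MPTP-HCl 20 mg/kg i.p. given four times at 2 h intervals. Coat-hanger (scored 1–5, test done twice) and vertical grid tests run 6 days after MPTP. Brains taken next day for anti-TH immunohistochemistry (1:1000, DAB).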

[4] = molecular target: T1, Nuclear factor erythroid 2-related factor 2 (Mus musculus); assay: Activation of Nrf2 in mouse BV-2 cells assessed as increase in nuclear Nrf2 levels at 10 uM after 6 hrs by Western blot analysis relative to control; assay type: cell-based; conditions: filed as activator
Mus musculus [5] = assay: Neuroprotective activity in MPTP-induced C57BL/6 mouse model of Parkinson's disease assessed as reduction in time to climb down at 30 mg/kg, po pretreated for 1 day followed by MPTP challenge and subsequent compound dosing for 2 days measured 6 days post MPTP challenge by vertical grid test; assay type: functional, organism-based; conditions: time 7.0 day; how it was run: as §2
CYP2C9 = CYP2C9 (Homo sapiens, UniProt P11712); assay: Inhibition of CYP2C9 (unknown origin) assessed as residual activity; assay type: ADME
Chain of CYP2C9 (P11712 whole entry): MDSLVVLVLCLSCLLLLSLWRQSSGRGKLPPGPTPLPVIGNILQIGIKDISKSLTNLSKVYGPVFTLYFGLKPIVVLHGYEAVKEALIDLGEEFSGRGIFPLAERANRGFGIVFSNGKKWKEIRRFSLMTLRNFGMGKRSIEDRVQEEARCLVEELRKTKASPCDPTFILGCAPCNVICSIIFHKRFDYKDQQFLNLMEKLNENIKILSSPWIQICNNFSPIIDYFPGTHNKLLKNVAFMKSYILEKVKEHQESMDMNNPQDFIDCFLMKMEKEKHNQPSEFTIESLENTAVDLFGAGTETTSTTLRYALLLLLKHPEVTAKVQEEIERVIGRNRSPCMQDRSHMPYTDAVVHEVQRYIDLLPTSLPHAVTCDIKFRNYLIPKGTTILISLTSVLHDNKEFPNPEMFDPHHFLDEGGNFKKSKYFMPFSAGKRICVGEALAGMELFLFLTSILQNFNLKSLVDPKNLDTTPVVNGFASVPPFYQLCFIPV

Mus musculus [6] = assay: Neuroprotective activity in MPTP-induced C57BL/6 mouse model of Parkinson's disease assessed as reduction in time to turn at 30 mg/kg, po pretreated for 1 day followed by MPTP challenge and subsequent compound dosing for 2 days measured 6 days post MPTP challenge by vertical grid test; assay type: functional, organism-based; conditions: time 7.0 day; how it was run: as §2
BV-2 [7] = assay: Antiinflammatory activity in mouse BV-2 cells assessed as inhibition of LPS-induced IL6 production preincubated for 6 hrs followed by LPS stimulation and measured after 24 hrs by ELISA; assay type: functional, cell-based; conditions: dose 0.02-2 µM, time 30.0 hrs
How it was run: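 BV-2 cells seeded in 12-well plates and pretreated 6 h with compound at […]. LPS then added for 24 h. TNF-α and IL-6 released into the medium quantified by ELISA. Mean ± SEM, n = 3, three separate experiments.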

BV-2 [8] = assay: Antiinflammatory activity in mouse BV-2 cells assessed as inhibition of LPS-induced iNOS expression at 2 uM preincubated for 6 hrs followed by LPS stimulation and measured after 24 hrs by Western blot analysis; assay type: functional, cell-based; conditions: time 30.0 hrs
How it was run: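 BV-2 cells pretreated with compound, then stimulated with LPS. iNOS protein measured by Western blot with β-actin as internal control. Mean ± SEM, n = 3, three separate experiments.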

[9] = molecular target: T1, Nuclear factor erythroid 2-related factor 2 (Mus musculus); assay: Activation of Nrf2 in mouse BV-2 cells assessed as increase in SOD1 expression after 6 hrs by Western blot analysis; assay type: cell-based; conditions: filed as activator, dose 0.02-10 µM
How it was run: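 BV-2 microglia grown in RPMI-1640 with 10% FBS, penicillin-streptomycin and 2 mM L-glutamine at 37 °C, 5% CO2. Cells exposed to a range of concentrations for 6 h, then HO-1, GCLC, GCLM and SOD1 protein measured by Western blot. Band intensity normalized to β-actin and given as fold of vehicle control. Mean ± SEM, n = 3, three separate experiments.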

[10] = molecular target: T1, Nuclear factor erythroid 2-related factor 2 (Mus musculus); assay: Activation of Nrf2 in mouse BV-2 cells assessed as increase in HO1 mRNA expression after 6 hrs by RT-qPCR analysis; assay type: cell-based; conditions: filed as activator, dose 0.03-1 µM; how it was run: as §1
CYP1A2 = molecular target: T2, CYP1A2 (Homo sapiens, UniProt P05177); assay: Inhibition of CYP1A2 (unknown origin) assessed as residual activity; assay type: ADME
T2 sequence (P05177 whole entry): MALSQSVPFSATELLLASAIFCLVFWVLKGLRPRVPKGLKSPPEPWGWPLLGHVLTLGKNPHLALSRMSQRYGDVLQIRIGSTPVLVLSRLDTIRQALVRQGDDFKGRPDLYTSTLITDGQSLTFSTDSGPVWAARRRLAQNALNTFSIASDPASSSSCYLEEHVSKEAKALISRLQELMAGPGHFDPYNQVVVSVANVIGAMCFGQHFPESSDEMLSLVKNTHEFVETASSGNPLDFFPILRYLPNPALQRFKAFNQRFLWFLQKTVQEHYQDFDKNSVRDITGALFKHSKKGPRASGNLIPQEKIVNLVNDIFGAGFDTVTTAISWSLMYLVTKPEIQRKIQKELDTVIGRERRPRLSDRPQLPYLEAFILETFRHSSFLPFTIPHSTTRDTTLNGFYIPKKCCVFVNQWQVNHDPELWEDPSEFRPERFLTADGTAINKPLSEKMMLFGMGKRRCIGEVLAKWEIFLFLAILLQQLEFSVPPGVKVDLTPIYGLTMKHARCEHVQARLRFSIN

Activity [1]: Dose-dependent effect
fold change (FC) [4]: 22.6
activity (CYP2C9): 69.1%
Activity [9]: Dose-dependent effect
Activity [10]: Dose-dependent effect
activity (CYP1A2): 88.4%
SMILES: O=S(=O)(/C=C/c1ncccc1Cl)c1ccccc1Cl
viability at 6 h, 10 µM [2]: 100%
Activity (Mus musculus [3]): Active
Activity (Mus musculus [5]): Active
Activity (Mus musculus [6]): Active
inhibition (BV-2 [7]): Dose-dependent effect
inhibition (BV-2 [8]): Active
